# Laboratory results: ChEMBL document CHEMBL1123041, “Synthesis of new bis(aminoethanethiol) (BAT) derivatives: possible ligands for 99mTc brain imaging agents” (J Med Chem, 1985)
# Columns and labels:
# Rattus norvegicus [1] = test: Biodistribution in Sprague-Dawley rat kidneys(2) 15 minutes after intravenous administration, [99mTc]/[125I] IAP ratio); type: ADME, organism-based, Kidney; conditions: in vivo, 0.25 h
# Summary of the method: (§1)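 99mTc complex and [125I]iodoantipyrine were co-injected iv into rats. Rats were killed by cardiectomy at 2 or 15 min, and organs were excised, weighed and gamma-counted in two channels with spillover correction. The ratio is 99mTc percent dose divided by 125I percent dose in the same organ, averaged over three rats. Radiochemical purity of the complexes was >95% by reversed-phase HPLC.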
# Rattus norvegicus [2] = test: Biodistribution in Sprague-Dawley rat skin 2 minutes after intravenous administration, [99mTc]/[125I] IAP ratio); type: ADME, organism-based, Zone of skin; conditions: in vivo; summary of the method: as §1
# Rattus norvegicus [3] = test: Biodistribution in Sprague-Dawley rat small intestine 15 minutes after intravenous administration, [99mTc]/[125I] IAP ratio); type: ADME, organism-based; conditions: in vivo, 0.25 h; summary of the method: as §1
# Rattus norvegicus [4] = test: Biodistribution in Sprague-Dawley rat small intestine 2 minutes after intravenous administration, [99mTc]/[125I] IAP ratio); type: ADME, organism-based; conditions: in vivo; summary of the method: as §1
# Rattus norvegicus [5] = test: Biodistribution in Sprague-Dawley rat spleen 15 minutes after intravenous administration, [99mTc]/[125I] IAP ratio); type: ADME, organism-based; conditions: in vivo, 0.25 h; summary of the method: as §1
# Rattus norvegicus [6] = test: Biodistribution in Sprague-Dawley rat spleen 2 minutes after intravenous administration, [99mTc]/[125I] IAP ratio); type: ADME, organism-based; conditions: in vivo; summary of the method: as §1
# Rattus norvegicus [7] = test: Biodistribution in Sprague-Dawley rat thyroid 15 minutes after intravenous administration, [99mTc]/[125I] IAP ratio); type: ADME, organism-based, Thyroid gland; conditions: in vivo, 0.25 h; summary of the method: as §1
# Rattus norvegicus [8] = test: Biodistribution in Sprague-Dawley rat thyroid 2 minutes after intravenous administration, [99mTc]/[125I] IAP ratio); type: ADME, organism-based, Thyroid gland; conditions: in vivo; summary of the method: as §1
# Rattus norvegicus [9] = test: Biodistribution in Sprague-Dawley rat blood 15 minutes after intravenous administration, [99mTc]/[125I] IAP ratio); type: ADME, organism-based; conditions: in vivo, 0.25 h; summary of the method: as §1
# Rattus norvegicus [10] = test: Biodistribution in Sprague-Dawley rat blood 2 minutes after intravenous administration, [99mTc]/[125I] IAP ratio); type: ADME, organism-based; conditions: in vivo; summary of the method: as §1
# Rattus norvegicus [11] = test: Biodistribution in Sprague-Dawley rat brain 15 minutes after intravenous administration, [99mTc]/[125I] IAP ratio); type: ADME, organism-based; conditions: in vivo, 0.25 h; summary of the method: as §1
# Rattus norvegicus [12] = test: Biodistribution in Sprague-Dawley rat brain 2 minutes after intravenous administration, [99mTc]/[125I] IAP ratio); type: ADME, organism-based; conditions: in vivo; summary of the method: as §1
# Rattus norvegicus [13] = test: Biodistribution in Sprague-Dawley rat heart 15 minutes after intravenous administration, [99mTc]/[125I] IAP ratio); type: ADME, organism-based; conditions: in vivo, 0.25 h; summary of the method: as §1
# Rattus norvegicus [14] = test: Biodistribution in Sprague-Dawley rat heart 2 minutes after intravenous administration, [99mTc]/[125I] IAP ratio); type: ADME, organism-based; conditions: in vivo; summary of the method: as §1
# Rattus norvegicus [15] = test: Biodistribution in Sprague-Dawley rat stomach 15 minutes after intravenous administration, [99mTc]/[125I] IAP ratio); type: ADME, organism-based; conditions: in vivo, 0.25 h; summary of the method: as §1
# Rattus norvegicus [16] = test: Biodistribution in Sprague-Dawley rat stomach 2 minutes after intravenous administration, [99mTc]/[125I] IAP ratio); type: ADME, organism-based; conditions: in vivo; summary of the method: as §1
# Rattus norvegicus [17] = test: Biodistribution in Sprague-Dawley rat kidneys(2) 2 minutes after intravenous administration, [99mTc]/[125I] IAP ratio); type: ADME, organism-based, Kidney; conditions: in vivo; summary of the method: as §1
# Rattus norvegicus [18] = test: Biodistribution in Sprague-Dawley rat liver 15 minutes after intravenous administration, [99mTc]/[125I] IAP ratio); type: ADME, organism-based; conditions: in vivo, 0.25 h; summary of the method: as §1
# Rattus norvegicus [19] = test: Biodistribution in Sprague-Dawley rat liver 2 minutes after intravenous administration, [99mTc]/[125I] IAP ratio); type: ADME, organism-based; conditions: in vivo; summary of the method: as §1
# Rattus norvegicus [20] = test: Biodistribution in Sprague-Dawley rat lungs(2) 15 minutes after intravenous administration, [99mTc]/[125I] IAP ratio); type: ADME, organism-based, Lung; conditions: in vivo, 0.25 h; summary of the method: as §1
# Rattus norvegicus [21] = test: Biodistribution in Sprague-Dawley rat lungs(2) 2 minutes after intravenous administration, [99mTc]/[125I] IAP ratio); type: ADME, organism-based, Lung; conditions: in vivo; summary of the method: as §1
# Rattus norvegicus [22] = test: Biodistribution in Sprague-Dawley rat muscle 15 minutes after intravenous administration, [99mTc]/[125I] IAP ratio); type: ADME, organism-based, Muscle tissue; conditions: in vivo, 0.25 h; summary of the method: as §1
# Rattus norvegicus [23] = test: Biodistribution in Sprague-Dawley rat muscle 2 minutes after intravenous administration, [99mTc]/[125I] IAP ratio); type: ADME, organism-based, Muscle tissue; conditions: in vivo; summary of the method: as §1
# Rattus norvegicus [24] = test: Biodistribution in Sprague-Dawley rat skin 15 minutes after intravenous administration, [99mTc]/[125I] IAP ratio); type: ADME, organism-based, Zone of skin; conditions: in vivo, 0.25 h; summary of the method: as §1
# [25] = Partition coefficient was determined at pH 7.0.; type: ADME; conditions: octanol/water
# Summary of the method: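 99mTc-labelled BAT complex shaken with 3 g each of 1-octanol and 0.1 M phosphate buffer (pH 7.0), vortexed 3 min at room temperature, centrifuged 5 min. Two 0.5 g samples per layer counted in a well counter; PC = cpm/g octanol over cpm/g buffer. Octanol layer repartitioned until values were consistent; usually repeated three times.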
# Homo sapiens = species: Homo sapiens; test: The human serum protein binding activity was determined; type: functional
# Summary of the method: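 Equilibrium dialysis: 0.4 mL pooled human serum against 0.4 mL 0.15 M phosphate buffer pH 7.4 containing 99mTc complex (~0.025 μCi), rotated 18 h at 37 °C. Both sides weighed and counted; percent free = buffer/serum radioactivity concentration ratio × 100. Membrane counted afterwards to check membrane binding.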
structure (smiles),measurement,setting,value
COc1ccccc1C(CNCC(C)(C)S)NCC(C)(C)S (stereo unspecified),Dose,Rattus norvegicus [1],1.1%
same,Dose,Rattus norvegicus [2],5.21%
same,Dose,Rattus norvegicus [3],12.5%
same,Dose,Rattus norvegicus [4],4.47%
same,Dose,Rattus norvegicus [5],0.197%
same,Dose,Rattus norvegicus [6],0.149%
same,Dose,Rattus norvegicus [7],0.063%
same,Dose,Rattus norvegicus [8],0.292%
same,Dose,Rattus norvegicus [9],2.56%
same,Dose,Rattus norvegicus [10],7.81%
same,Dose,Rattus norvegicus [11],0.297%
same,Dose,Rattus norvegicus [12],2.3%
same,Dose,Rattus norvegicus [13],0.395%
same,Dose,Rattus norvegicus [14],4.46%
same,Dose,Rattus norvegicus [15],3.16%
same,Dose,Rattus norvegicus [16],1.07%
same,Dose,Rattus norvegicus [17],3.23%
same,Dose,Rattus norvegicus [18],17.4%
same,Dose,Rattus norvegicus [19],11.9%
same,Dose,Rattus norvegicus [20],0.877%
same,Dose,Rattus norvegicus [21],5.49%
same,Dose,Rattus norvegicus [22],15.1%
same,Dose,Rattus norvegicus [23],7.09%
same,Dose,Rattus norvegicus [24],11.8%
same,Partition coefficient,[25],260
same,Free,Homo sapiens,23.4%
